Data published in ChEMBL document CHEMBL4118075, “Thiophene/thiazole-benzene replacement on guanidine derivatives targeting α2-Adrenoceptors” (Eur J Med Chem, 2017).
Activity calls are given as the source filed them. The calls are words filed in the database; no cut-off is given here.

Experiments:
[1] = molecular target: T1, Adrenergic receptor alpha-2 (Homo sapiens, UniProt P08913+P18825+P18089); assay: Displacement of [3H]RX821002 from alpha2 adrenergic receptor in human brain prefrontal cortex membranes after 30 mins by microbeta liquid scintillation spectrometry; set-up: species or system Membrane
T1 sequence (P08913 whole entry): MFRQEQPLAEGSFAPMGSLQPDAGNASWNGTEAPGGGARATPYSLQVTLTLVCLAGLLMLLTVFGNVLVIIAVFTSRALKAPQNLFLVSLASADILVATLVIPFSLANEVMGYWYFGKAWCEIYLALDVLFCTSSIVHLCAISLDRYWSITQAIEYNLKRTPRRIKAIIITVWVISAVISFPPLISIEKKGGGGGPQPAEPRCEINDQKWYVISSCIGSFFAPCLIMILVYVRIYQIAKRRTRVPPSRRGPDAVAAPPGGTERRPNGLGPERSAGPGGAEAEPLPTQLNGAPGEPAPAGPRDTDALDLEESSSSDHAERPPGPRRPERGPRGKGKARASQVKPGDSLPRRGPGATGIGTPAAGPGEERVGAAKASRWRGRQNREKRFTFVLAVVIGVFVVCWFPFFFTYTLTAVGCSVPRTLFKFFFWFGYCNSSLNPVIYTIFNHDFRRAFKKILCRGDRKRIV
T1 sequence (P18825 whole entry): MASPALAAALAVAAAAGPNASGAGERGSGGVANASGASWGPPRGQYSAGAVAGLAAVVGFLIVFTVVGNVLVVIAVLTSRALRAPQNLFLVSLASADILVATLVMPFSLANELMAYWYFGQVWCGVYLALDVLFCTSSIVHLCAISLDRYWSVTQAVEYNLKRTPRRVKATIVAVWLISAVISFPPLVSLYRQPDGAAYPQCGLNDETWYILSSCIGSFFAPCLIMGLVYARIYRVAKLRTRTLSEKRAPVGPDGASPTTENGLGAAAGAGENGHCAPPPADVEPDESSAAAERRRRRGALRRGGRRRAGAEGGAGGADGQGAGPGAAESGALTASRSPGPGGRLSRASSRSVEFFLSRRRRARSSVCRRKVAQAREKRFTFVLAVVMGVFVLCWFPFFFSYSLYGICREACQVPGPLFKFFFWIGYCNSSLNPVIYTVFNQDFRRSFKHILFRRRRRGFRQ
T1 sequence (P18089 whole entry): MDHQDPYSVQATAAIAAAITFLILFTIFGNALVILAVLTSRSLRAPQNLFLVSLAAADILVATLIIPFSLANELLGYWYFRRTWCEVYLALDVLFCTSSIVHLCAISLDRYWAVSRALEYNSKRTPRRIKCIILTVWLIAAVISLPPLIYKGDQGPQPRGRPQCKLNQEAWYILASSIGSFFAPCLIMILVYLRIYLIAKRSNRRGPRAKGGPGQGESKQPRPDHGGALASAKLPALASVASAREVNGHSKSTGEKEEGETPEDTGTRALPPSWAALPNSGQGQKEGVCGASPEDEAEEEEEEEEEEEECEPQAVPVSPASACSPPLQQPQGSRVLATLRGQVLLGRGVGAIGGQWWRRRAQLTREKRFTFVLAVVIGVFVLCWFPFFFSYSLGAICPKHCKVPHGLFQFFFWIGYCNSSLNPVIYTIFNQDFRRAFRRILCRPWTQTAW
How it was run: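 Competition binding on post-mortem human PFC P2 membranes in 50 mM Tris-HCl pH 7.5. [3H]RX821002 at 2 nM; competitor at 10 concentrations from 10⁻¹² to 10⁻³ M; 30 min at 25 °C. Vacuum filtration on GF/C, scintillation counting. Nonspecific binding defined with adrenaline 10⁻⁵ M. Ki from nonlinear regression with a one-site model.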

[2] = molecular target: T1, Adrenergic receptor alpha-2; assay: Activity at alpha2 adrenergic receptor in human brain prefrontal cortex membranes assessed as effect on UK14304-induced [35S]GTPgammaS binding by measuring UK14304 EC50 at 10^-5 M after 120 mins by microbeta liquid scintillation spectrometry (reference value: 0.4 +/- 0.01 uM); assay type: functional, Membrane
[3] = molecular target: T2, Adrenergic receptor alpha-2 (Homo sapiens) (UniProt P08913+P18825+P18089); assay: Agonist activity at alpha2 adrenergic receptor in human brain prefrontal cortex membranes assessed as stimulation of [35S]GTPgammaS binding at 10^-5 M after 120 mins in presence of antagonist RX821002 by microbeta liquid scintillation spectrometry; assay type: functional; settings: Membrane
[4] = molecular target: T2, Adrenergic receptor alpha-2 (Homo sapiens); assay: Agonist activity at alpha2 adrenergic receptor in human brain prefrontal cortex membranes assessed as stimulation of [35S]GTPgammaS binding at 10^-12 to 10^-3 M after 120 mins by microbeta liquid scintillation spectrometry; assay type: functional; settings: Membrane
How it was run: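 GTPγS exchange in human prefrontal cortex P2 membranes (20 µg/well) with 0.5 nM [35S]GTPγS, in EGTA/MgCl₂/100 mM NaCl/GDP/Tris pH 7.4 buffer. Ten concentrations from 10⁻¹² to 10⁻³ M; 30 °C for 120 min with shaking. Filtered on GF/C and scintillation counted; nonspecific binding with 10 µM GTPγS. EC50 and Emax expressed as % over basal binding.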

[5] = molecular target: T2, Adrenergic receptor alpha-2 (Homo sapiens); assay: Activity at alpha2 adrenergic receptor in human brain prefrontal cortex membranes assessed as effect on UK14304-induced [35S]GTPgammaS binding at 10^-5 M after 120 mins by microbeta liquid scintillation spectrometry (reference value: 132 +/- 2%); assay type: functional; settings: Membrane

SMILES	Ki [1] [µM]	EC50 [2] [µM]	Activity [3]	Activity [4]	Emax [5] [%]
Cl.N=C(N)Nc1cc2c(s1)CCCCC2	0.156	10.7	inactive	Active	124
Cl.N=C(N)Nc1ccsc1	1.968				
Cl.N=C(N)Nc1cc2c(s1)CCCC2	0.0313	0.8		inactive	111
Cl.N=C(N)NCc1cccs1	3.928				
Cl.N=C(N)NCCc1cccs1	0.751	1.7			117
CCOC(=O)c1c(C)csc1NC(=N)N.Cl	66.53				
COC(=O)c1sccc1NC(=N)N.Cl	> 100				
COC(=O)c1ccsc1NC(=N)N.Cl	> 100				

Results, then the compound that gave them:

Ki [1] [µM]	EC50 [2] [µM]	Activity [3]	Activity [4]	Emax [5] [%]	SMILES
2.215					Cl.N#Cc1c(NC(=N)N)sc2c1CCC2
> 100					CCOC(=O)c1c(NC(=N)N)sc2c1CCCCC2.Cl
30.15					CCOC(=O)c1c(NC(=N)N)sc2c1CCC2.Cl
1.205	11.4		inactive	105	Cl.N=C(N)Nc1nc2c(s1)CCCC2
0.733	6.6		inactive	128	Cl.N#Cc1c(NC(=N)N)sc2c1CCCC2
0.0879	0.5		inactive	111	Cl.N=C(N)Nc1cc2c(s1)CCC2
9.086					CCOC(=O)c1c(NC(=N)N)sc2c1CCCC2.Cl
1.198					Cl.N#Cc1c(NC(=N)N)sc2c1CCCCC2
0.706	1.5		inactive	126	Cl.N=C(N)Nc1nc2c(s1)CCC2
